Source: PubChem BioAssay
T cruzi growth-1 = T. cruzi proliferation inhibition. T. cruzi beta-gal in NIH3T3, GalScreen luminescence, 90 h. inhibition, % at 8.34 µM. actives 5.9% (n = 77,000);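 active means mean inhibition above about 93%, with at least 55% of replicates each passing it, limit read from the data, passing the limit was not always enough; inconclusive means only one of those two conditions holds; inactive means neither condition holds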
GASC1 inh = blocks human GASC-1 (KDM4C) demethylase activity; GST-KDM4C 2-372, H3K9me3 peptide, LANCE TR-FRET; inhibition, % at 12.5 µM; actives 0.15% (n = 96,000);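 active means mean replicate inhibition above about 25%, with at least 55% of replicates also reaching it, limit read from the data, passing the limit was not always enough; inconclusive means only one of those two conditions met; inactive means neither condition met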
Target sequence (Q9H3R0 2-372 limits assumed): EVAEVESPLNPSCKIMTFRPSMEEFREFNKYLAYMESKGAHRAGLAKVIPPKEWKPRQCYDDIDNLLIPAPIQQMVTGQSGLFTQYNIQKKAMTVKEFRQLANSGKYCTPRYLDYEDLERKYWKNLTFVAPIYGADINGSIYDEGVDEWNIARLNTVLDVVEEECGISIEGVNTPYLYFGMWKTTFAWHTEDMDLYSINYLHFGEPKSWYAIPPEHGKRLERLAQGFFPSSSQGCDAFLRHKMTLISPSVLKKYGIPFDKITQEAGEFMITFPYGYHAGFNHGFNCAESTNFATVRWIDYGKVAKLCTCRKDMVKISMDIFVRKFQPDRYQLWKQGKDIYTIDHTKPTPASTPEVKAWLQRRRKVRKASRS
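Test system: N-terminal GST-fused human GASC-1 (KDM4C) fragment, residues 2-372; quantity: GASC-1 enzyme at 10 nM final in reaction; dosing: single dose; schedule: 30 min demethylation and 1 h detection at room temperature; signal: LANCE TR-FRET, excitation 340 nm, emissions 618 and 671 nm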
IDH1 R132H inh = blocks human IDH1 R132H reductase activity; diaphorase/resazurin fluorescence, 60 min; actives 0.18% (n = 70,000); inhibition, % at 10 µM; in the data active means inhibition above about 34%; inconclusive means no clear call, values can overlap the other calls; inactive means below about 11%;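 further: 0% = DMSO and 100% = no enzyme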
T cruzi growth-2 = blocks T. cruzi growth in NIH3T3 host cells; inhibition, % at 8.35 µM; shares compounds with T cruzi growth-1; actives 72% (n = 5,600); T. cruzi beta-gal in NIH3T3, GalScreen luminescence, 90 h;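 active means mean replicate inhibition above about 95% and at least 55% of replicates individually reaching it, limit read from the data; inconclusive means only one of the two criteria is met; inactive means neither criterion is met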
T cruzi growth-3 = Trypanosoma cruzi proliferation inhibition | T. cruzi beta-gal in NIH3T3, GalScreen luminescence, 90 h | actives 21% (n = 5,600) | shares compounds with T cruzi growth-1 | AID 651740 | inhibition, % at 2.09 µM;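 active means mean inhibition above about 95%, with at least 55% of replicates also reaching it, limit read from the data; inconclusive means meets just one of the two conditions; inactive means meets neither condition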;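 further: plate controls were neutral control median for no effect and positive control median for full effect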
3T3 cytotox = cytotoxicity in mouse NIH/3T3 fibroblasts; shares compounds with T cruzi growth-1; cytotoxicity (signal decrease), % at 8.35 µM; NIH/3T3 viability, CellTiter-Glo ATP luminescence, 90 h; actives 14% (n = 5,600);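 active means mean signal decrease across replicates above about 35% based on untreated-well scatter, with enough replicates individually passing, limit read from the data; inconclusive means no rule stated though some were filed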;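 further: 0% = median of neutral control wells and 100% = median of positive control wells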
NIH3T3 tox 2 = kills mouse NIH/3T3 fibroblasts. shares compounds with T cruzi growth-1. NIH/3T3 viability, CellTiter-Glo ATP luminescence, 90 h. inhibition, % at 24.9 µM. actives 56% (n = 5,600);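 active means mean loss of cell viability signal at or above a set limit, and enough replicates individually reaching it; inconclusive means meets only the mean limit or only the replicate share; inactive means meets neither condition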;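 further: 0% = median of neutral control wells and 100% = median of positive control wells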
* hit, by the source's call; ? = inconclusive; . = no result shown. Only a selection was taken, and hits are over-represented in it overall.

SMILES	T cruzi growth-1	GASC1 inh	IDH1 R132H inh	T cruzi growth-2	T cruzi growth-3	3T3 cytotox	NIH3T3 tox 2
C[C@@H]1CN([C@H](C)CO)S(=O)(=O)c2ccc(C#Cc3ccccn3)cc2O[C@H]1CN(C)Cc1ccc(F)cc1	126.7*	-12.2	0.2	103.8*	90.8	29.2	92.6*
C[C@@H]1CN([C@@H](C)CO)S(=O)(=O)c2ccc(C3=CCCC3)cc2O[C@@H]1CN(C)Cc1cccnc1	99.6*	-1.2	.	?	32.9	?	46.1*
CCCc1nc(SCC(=O)c2ccccc2Cl)[nH]c(=O)c1C	.	.	-0.6	.	.	.	.
CC(C)=CCc1c(O)ccc2c(=O)c(-c3ccc(O)cc3)coc12	.	.	0.5	.	.	.	.
C[C@@H]1CN([C@@H](C)CO)C(=O)c2cc(NC(=O)C3CCCCC3)ccc2O[C@H]1CN(C)Cc1ccc(-c2ccccc2)cc1	109.5*	-0.4	.	102.2*	100.4*	16.1	7.2
Cc1ccc(C)c(OC(=O)CS(=O)c2ccccc2[N+](=O)[O-])c1 (stereo unspecified)	.	.	1.4	.	.	.	.
C[C@H](CO)N1C[C@H](C)[C@@H](CN(C)Cc2ccccc2)Oc2ncc(C#CCc3ccccc3)cc2C1=O	.	1.9	.	.	.	.	.
CCC(=O)O[C@@H]1CC(=O)O[C@H](C)C/C=C\C=C\[C@@H](O)[C@H](C)C[C@H](CC=O)[C@H](OC2O[C@H](C)[C@@H](O[C@H]3C[C@@](C)(O)[C@@H](OC(=O)CC)[C@H](C)O3)[C@H](N(C)C)[C@H]2O)[C@H]1OC (stereo partly specified)	.	.	0.0	.	.	.	.
N#C[C@H]1[C@H](c2ccc(C#Cc3cccc(F)c3)cc2)[C@@H](CO)N1C(=O)C1CCC1	97.0*	-1.4	.	97.2*	108.8*	17.4	11.8
CN(C)C(=O)c1cccc(-c2ccc([C@@H]3[C@@H](CO)N(C(=O)C4CCC4)[C@H]3C#N)cc2)c1	100.8*	-2.2	.	-25.1	3.9	-15.4	0.6
COc1ccc(S(=O)(=O)Nc2ccc3c(c2)CC(=O)N([C@@H](C)CO)C[C@H](C)[C@H](CN(C)Cc2ccccc2)O3)cc1	99.3*	-0.2	2.6	99.2*	27.2	14.6	19.2
CN(C)C(=O)[C@H]1[C@H](CO)[C@H]2Cn3c(cccc3=O)[C@@H]1N2C(=O)c1ccc(F)cc1	185.0*	-0.1	.	4.0	-5.2	-17.2	-7.6
C[C@@H]1CN([C@@H](C)CO)C(=O)c2cc(NS(=O)(=O)c3cccs3)ccc2O[C@@H](C)CCCCO[C@H]1CN(C)S(=O)(=O)c1ccc(Cl)cc1	92.9	1.3	.	.	.	.	.
CN(CC(=O)Nc1cc(C(F)(F)F)ccc1Cl)S(=O)(=O)c1ccc2ccccc2c1	.	.	-0.3	.	.	.	.
N#C[C@H]1[C@H](c2ccc(C#Cc3cccc(F)c3)cc2)[C@H](CO)N1C(=O)C1CCCC1	104.7*	-0.1	.	102.2*	76.7	10.5	95.3*
Cc1ccc(N(CC(=O)Nc2ccccc2F)S(C)(=O)=O)cc1Cl	.	.	-0.1	.	.	.	.
COc1ccccc1CNCc1cccc(OC)c1OC	.	.	-0.3	.	.	.	.
O=C(C[C@H]1CC[C@@H]2[C@H](COC[C@@H](O)CN2Cc2cc(F)ccc2F)O1)N1CCc2ccccc2C1	35.0	-0.2	.	.	.	.	.
O=C(CCCCC(=O)N/N=C/c1ccc(Br)o1)NO	.	.	-0.1	.	.	.	.
O=C(NCCc1ccccc1)[C@H]1[C@H](CO)[C@H]2Cn3c(cccc3=O)[C@@H]1N2C(=O)C1CCC1	99.2*	0.3	.	66.1	21.0	9.9	-11.3
Cc1ccc([N+](=O)[O-])cc1NC(=O)c1cc(S(=O)(=O)N2CCOCC2)c(Cl)cc1Cl	.	.	-0.1	.	.	.	.
COCC#Cc1ccc2c(c1)O[C@H](CN(C)Cc1ccncc1)[C@H](C)CN([C@H](C)CO)S2(=O)=O	29.1	1.8	11.9	.	.	.	.
CC(NC(=O)Cn1c(-c2nonc2N)nc2ccccc21)c1ccccc1 (stereo unspecified)	.	.	-0.3	.	.	.	.
CN(C)C(=O)c1ccc(-c2ccc3c(c2)[C@@H]2[C@@H](CCN2C(=O)c2ccc4c(c2)OCO4)[C@@H](CO)N3)cc1	99.6*	-0.1	.	108.9*	60.6	2.1	1.2
Cn1c(Cc2cccc3ccccc23)nnc1SCc1ccccc1C#N	.	.	-0.6	.	.	.	.
SMILES	T cruzi growth-1	GASC1 inh	IDH1 R132H inh	T cruzi growth-2	T cruzi growth-3	3T3 cytotox	NIH3T3 tox 2
Cc1noc(C)c1S(=O)(=O)Nc1ccc2c(c1)C(=O)N([C@H](C)CO)C[C@H](C)[C@H](CN(C)Cc1ccc(C(=O)O)cc1)OCCCC[C@H](C)O2	31.6	1.0	.	.	.	.	.
O=S(=O)(c1ccc(F)cc1)N1CCCCN2[C@H](CO)[C@H](c3ccc(C#CC4CCCC4)cc3)[C@@H]2C1	80.5	.	.	.	.	.	.
C[C@H](CO)N1C[C@H](C)[C@H](CN(C)Cc2cccc(F)c2)Oc2cc(-c3ccc(F)cc3)ccc2S1(=O)=O	90.7	-1.9	-1.9	.	.	.	.
C[C@@H]1CCCCO[C@@H](CN(C)C(=O)Nc2cccc3ccccc23)[C@@H](C)CN([C@@H](C)CO)C(=O)c2cc(NC(=O)Cc3ccccc3)ccc2O1	.	-0.2	-1.3	.	.	.	.
CC(C)C#Cc1ccc2c(c1)O[C@H](CN(C)C(=O)c1ccncc1)[C@H](C)CN([C@@H](C)CO)S2(=O)=O	56.2	-0.8	.	.	.	.	.
C[C@H]1CCCCO[C@@H](CN(C)Cc2ccc3c(c2)OCO3)[C@@H](C)CN([C@@H](C)CO)C(=O)c2cc(NC(=O)Nc3ccc(C(F)(F)F)cc3)ccc2O1	121.1*	-1.5	1.1	91.2	115.7*	46.9*	104.6*
C[C@@H]1CN([C@H](C)CO)S(=O)(=O)c2ccc(C#CC3CC3)cc2O[C@H]1CN(C)Cc1ccccn1	109.5*	0.3	-1.8	76.2	-3.1	101.8*	76.1*
CC(C)CC#Cc1cnc2c(c1)C(=O)N([C@@H](C)CO)C[C@@H](C)[C@@H](CN(C)Cc1cccc(F)c1)O2	99.3*	-1.5	-0.6	106.2*	82.5	22.9	44.8*
COC1OC(=O)C(CCC2(C)C(C)CCC3(C)C2CC(O)C(O)C32CO2)C1O (stereo unspecified)	.	.	-0.1	.	.	.	.
Cc1cccc(-c2ccc([C@@H]3[C@@H](CO)N4CCCCN(C(=O)c5ccc6c(c5)OCO6)C[C@@H]34)cc2)c1	54.9	0.2	.	.	.	.	.
C[C@@H]1CN([C@H](C)CO)C(=O)c2cc(NC(=O)Nc3ccc(F)cc3)ccc2O[C@@H](C)CCCCO[C@H]1CN(C)S(=O)(=O)c1ccccc1	?	-1.3	.	.	.	.	.
CS(=O)(=O)N(CC(=O)Nc1ccc(C(F)(F)F)cc1)c1ccccc1Cl	.	.	-0.3	.	.	.	.
Cc1ccc(S(=O)(=O)NN2C(=O)S/C(=C/c3ccccc3)C2=S)cc1	.	.	0.0	.	.	.	.
